Our source for the inhibition values is PubChem BioAssay AID1040 (The Scripps Research Institute Molecular Screening Center, 2008).

SMILES strings stand for the structures. Hit rate of the full screen: of about 200,000 compounds, about 2,000 (1%) were called active.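 How the source made its calls: active means inhibition above the campaign mean inhibition of all tested compounds plus 3 SD (cut at about 20% in these data); inactive means the rest.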 Many of the other results were omitted from the sample, so actives are more common in it than they were.

Sequence of Neuropeptide Y receptor type 1 (Homo sapiens) (P25929 whole entry, looked up): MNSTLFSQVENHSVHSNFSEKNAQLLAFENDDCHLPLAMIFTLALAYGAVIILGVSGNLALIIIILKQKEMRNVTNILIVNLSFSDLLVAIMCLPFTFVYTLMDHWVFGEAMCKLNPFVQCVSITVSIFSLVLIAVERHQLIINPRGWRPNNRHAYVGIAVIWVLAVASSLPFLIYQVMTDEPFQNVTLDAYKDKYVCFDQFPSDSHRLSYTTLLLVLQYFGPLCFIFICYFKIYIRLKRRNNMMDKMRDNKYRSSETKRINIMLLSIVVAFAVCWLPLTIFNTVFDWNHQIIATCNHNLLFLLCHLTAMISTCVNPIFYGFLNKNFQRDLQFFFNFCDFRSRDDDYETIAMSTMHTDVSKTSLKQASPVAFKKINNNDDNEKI

This assay addresses Neuropeptide Y receptor type 1 (Homo sapiens) (UniProt P25929). The assay is described as follows: blockers of human neuropeptide Y Y1 receptor – cell-based, primary screen (AID 1040).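 Further: 0% = DMSO wells given NPY plus isoproterenol and 100% = isoproterenol alone without NPY.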 To be noted: HEK293-CNG Y1 cells, membrane potential fluorescence; at 3.6 µM; active compounds read high; NPY at EC95, then isoproterenol. An outline of the steps:
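Material: HEK293 cells with Y1 receptor plus CNG channel; times: compound incubation 1 h at room temperature, readout 45 min post-stimulation; signal: fluorescence, membrane potential probe; read-out basis: fluorescence ratio normalized to % inhibition between controls; benchmarks: full-block control isoproterenol-only wells, zero-block control NPY plus isoproterenol wells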
Consider `O=C1C2N=NN(CC(=O)N3N=C(c4cccc5ccccc45)CC3c3ccccc3)C2C(=O)N1c1ccccc1` (stereo not drawn), for which the inhibition is 6.21% (inactive).

With `Fc1ccc(-c2nnc(CSc3nnc(-c4ccc5c(c4)OCO5)o3)o2)cc1`, the inhibition is 29.9% (active).

Consider `N#C/C(=C\c1ccc(-c2cccc([N+](=O)[O-])c2)o1)C(=O)NCCN1CCOCC1`, for which the inhibition is 0.61% (inactive).

On to `Cc1ccc(OCC(=O)N/N=C/c2ccncc2)cc1`, for which the inhibition is 0.98% (inactive).

On to `COc1cc2c(C(=O)N3CCN(C)CC3)c(CSc3ccccc3)n(C)c2cc1Br`, for which the inhibition is 23.3% (active).

For `CCCCCCn1c(CN2CCCCC2)nc2c1c(=O)n(C)c(=O)n2C`, the inhibition was 11.1% (inactive).

As to `O=C(Cc1coc2ccc3ccccc3c12)NCc1cccs1`, the inhibition is 1.1% (inactive).

Regarding `COc1ccccc1NC(=O)CSc1nc2sc(C)c(C)c2c(=O)n1Cc1ccco1`, the inhibition was 9.58% (inactive).

On to `Cn1c(-c2ccccc2)c[n+]2c1CCCCC2`, for which the inhibition is 6% (inactive).

Consider `O=C(CC1CCCCC1)Nc1c2c(nn1-c1ccc(F)cc1)CS(=O)(=O)C2`, for which the inhibition is 46.3% (active).

`COc1ccccc1C(=O)Nc1ccc(NC(=O)c2ccco2)c(C)c1`: the inhibition was 2.31% (inactive).

On to `Cc1cc(O)ccc1-c1cnc2ccccc2n1`, for which the inhibition was -0.67% (inactive).

As to `Cc1cc2c(c(=O)n1C)C(C(C)C)C(C#N)=C(N)O2` (stereo not drawn), the inhibition is 9.44% (inactive).

`O=C(CSc1cccc[n+]1[O-])c1ccc(Cl)cc1`: the inhibition was 0.77% (inactive).

As for `CCOc1cccc(SCc2noc(C(=O)NC(C)C)c2C(=O)O)c1`, the inhibition was 11% (inactive).

`COCCNC(=O)COc1ccc(C)c(C)c1`: the inhibition was -3.6% (inactive).

On to `Cc1ccc(S(=O)(=O)N2CCOCC2)cc1C(=O)NC(=S)N(Cc1ccccc1)C(C)C`, for which the inhibition is 1.17% (inactive).

With `COC(=O)c1nc2n(n1)C(c1ccc([N+](=O)[O-])cc1)C(C(=O)Nc1ccc(Cl)cc1)=C(C)N2` (stereo not drawn), the inhibition is -1.89% (inactive).

In the case of `COC(=O)c1ccc(COC(=O)c2c(C)nn(Cc3ccccc3Cl)c2Cl)o1`, the inhibition was 22.2% (active).

With `CC(Nc1nc(N2CCCC2)nc2ccccc12)c1ccccc1` (stereo not drawn), the inhibition was 32.6% (active).

Take `O=C(Nc1nc2ccc([N+](=O)[O-])cc2s1)c1ccc(S(=O)(=O)N2CCCc3ccccc32)cc1`: the inhibition was -0.71% (inactive).

Consider `Cc1cc(C)nc(NS(=O)(=O)c2ccc(N/C=C\C(=O)c3cccs3)cc2)n1`, for which the inhibition is 1.24% (inactive).

Take `Cc1cccc(NC(=S)NCCN(C2CCCCC2)C2CCCC2)c1`: the inhibition is 21.2% (active).

In the case of `CCCCN(CC)C(=O)c1ccc2c(c1)OCO2`, the inhibition is -2.36% (inactive).

With `CC(C)Cn1c(CN(Cc2ccccc2)Cc2ccccc2)nc2c1c(=O)n(C)c(=O)n2C`, the inhibition was 13.4% (inactive).

`CN(C)CCNC(=O)/C(=C/c1cccc([N+](=O)[O-])c1)NC(=O)c1ccccc1`: the inhibition is 2.65% (inactive).

As for `O=S(=O)(O)c1nc2ccccc2n1Cc1ccc(Cl)cc1Cl`, the inhibition was -2.49% (inactive).

In the case of `O=C(c1cc(-c2ccc(O)cc2)on1)N1CCCc2ccccc21`, the inhibition was 25.5% (active).

For the compound `CSCC[C@H](NC(=O)OC(C)(C)C)C(=O)N/N=C/c1cc2ccc(C)cc2nc1Cl`, the inhibition was -2.75% (inactive).

With `O=C(CN1C(=O)NC2(CCCCCC2)C1=O)NC1CC1`, the inhibition is 0.75% (inactive).

`COc1ccc(C(CCNCc2ccccc2F)c2ccc(F)cc2)cc1` (stereo not drawn): the inhibition is 9.35% (inactive).

`COc1cccc(OC)c1C(=O)NC(=S)Nc1ccc(N2CCOCC2)c(Cl)c1`: the inhibition is 9.33% (inactive).

On to `C/C(=N/O)c1ccc(N2C(=O)C3C4C=CC(C3C2=O)C2C3C(=O)N(c5ccc(/C(C)=N/O)cc5)C(=O)C3C42)cc1` (stereo not drawn), for which the inhibition is 20.7% (active).

Consider `O=C(c1ccc(Cl)cc1)c1ccc(OCC(O)CN2CCCCC2)cc1` (stereo not drawn), for which the inhibition was 6.02% (inactive).

On to `Cc1cccc(C)c1OCC(=O)NC(Cc1c[nH]c2ccccc12)C(=O)O` (stereo not drawn), for which the inhibition was 6.9% (inactive).

Turning to `COC(=O)c1ccc(NC(=S)NN2CCOCC2)cc1`, the inhibition was 4.27% (inactive).

In the case of `Clc1ccccc1-c1cc(COc2ccc3ccccc3c2)no1`, the inhibition is 25.6% (active).

On to `COc1ccc(CCNc2nc(-c3cccc(NC(C)=O)c3)cs2)cc1OC`, for which the inhibition was 6.08% (inactive).

In the case of `COc1ccc(C2Nc3ccccc3C(=O)N2c2ccc(Cl)cc2)cc1Cn1cc([N+](=O)[O-])cn1` (stereo not drawn), the inhibition was 3.97% (inactive).

With `COc1ccc2nc(SCc3ccccc3)nc(C)c2c1`, the inhibition was 4.78% (inactive).

As to `O=C(NCCCN1CCOCC1)c1ccccc1NS(=O)(=O)c1ccc(F)cc1`, the inhibition was 5.43% (inactive).

As for `CCOCCCNCc1cc(Br)ccc1OCC`, the inhibition was 11.8% (inactive).

For `COc1ccc(-n2nc3c(c2NC(=O)c2ccc(N4C(=O)CCC4=O)cc2)CSC3)cc1`, the inhibition was 2.78% (inactive).

Consider `Cc1ccc(C(=O)NC(=S)Nc2ccc(N3CCOCC3)cc2)cc1`, for which the inhibition was -3.91% (inactive).

As to `CCC(C)NC(=O)CN(C1CCCCC1)S(C)(=O)=O` (stereo not drawn), the inhibition is 0.13% (inactive).

Take `C=CCSc1nc2c(c(=O)[nH]1)C(C(C)C)C(C#N)=C(N)O2` (stereo not drawn): the inhibition is 77.2% (active).

With `O=C(CCC(=O)OCc1ccc(Cl)cc1)Nc1ccccc1`, the inhibition is -2.82% (inactive).

Consider `CCO[C@H]1OC(C(=O)O)=C[C@@H](C2CCCCC2)[C@@H]1CCCO`, for which the inhibition is -4.69% (inactive).

`Cc1ccc(C(=O)N/C(=C/c2cccs2)C(=O)N2CCCCC2)cc1`: the inhibition was 0.27% (inactive).

For `COn1c(-c2ccc(Cl)cc2Cl)nc2ncccc21`, the inhibition was 5.03% (inactive).

Take `COC(=O)c1ccc(C(NC(=O)OCc2ccccc2)/C(C)=C/[C@@H](C)C(=O)NCc2ccc(OC)c(OC)c2)cc1` (stereo partly drawn): the inhibition was 21.5% (active).

Regarding `O=C(NCCCN1CCOCC1)c1ccccc1NS(=O)(=O)c1ccc(Br)cc1`, the inhibition was 11.9% (inactive).

`CCC[C@@H]1C[C@@]1(CCC)[C@@H](NC(=O)c1ccccc1)c1ccc(C(=O)OC)cc1`: the inhibition is 6.57% (inactive).

On to `O=C(c1cccc(S(=O)(=O)Nc2ccccc2Cl)c1)N1CCN(C(=O)c2ccco2)CC1`, for which the inhibition was -2.11% (inactive).

Take `NS(=O)(=O)c1ccc(N=Cc2ccc(Br)s2)cc1`: the inhibition was 2.13% (inactive).

With `O=C(Nc1ccccc1N1CCN(c2ccccc2)CC1)c1cccc(F)c1`, the inhibition is 44.1% (active).

Turning to `O=c1c2ccccc2c(-c2ccccc2)nn1-c1ccccn1`, the inhibition was 4.37% (inactive).

Take `O=c1c2ccccc2c(-c2ccc(F)cc2)nn1-c1ccc(C(F)(F)F)cc1`: the inhibition was 21.4% (active).

Consider `O=C(N/N=C/c1ccc(Br)o1)c1cncc(Br)c1`, for which the inhibition was 0.31% (inactive).

Turning to `COc1ccc(CC(=O)Nc2ccccc2NC(=O)c2ccco2)cc1OC`, the inhibition was 0.93% (inactive).

On to `Cc1cccc(N2CCC(NCc3c(C(=O)N4CCCCC4)nc4c(C)cccn34)CC2)c1`, for which the inhibition was 11% (inactive).

Take `O=C(NCCNc1ccc([N+](=O)[O-])cc1)c1cccc2c(Br)cccc12`: the inhibition was 10.2% (inactive).

`COCCCNC(=S)N(Cc1ccccc1)Cc1ccc(F)cc1`: the inhibition is 2.32% (inactive).

What is called inhibition is the drop in the measured response relative to a control, in per cent.
